The values that follow come from ChEMBL document CHEMBL4513216, “Probing the Open Global Health Chemical Diversity Library for Multistage-Active Starting Points for Next-Generation Antimalarials” (ACS Infect Dis, 2020).

The structures appear in SMILES notation.

A short description of this data set: Toxicity liver stage against HepG2, at 10uM. The data set is classed as cell-based. Set-up: test concentration 10 uM, cell line HepG2-A16-CD81EGFP. The note with it: human, HepG2-A16-CD81EGFP cells; read-out: INHIBITION
A digest of the protocol:
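Uninfected HepG2-A16-CD81EGFP cells, 3 × 10^3 per well, 1536-well, plated on prespotted compound at 10 μM final, parasite-free screening media added to match infected plates; puromycin 10 μM positive, DMSO 0.5% negative; run in parallel with 48 h PbLuc assay at 37 °C, 5% CO2; viability by CellTiter-Glo luminescence, normalized to controls.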
In the case of `c1ccc(-c2noc([C@@H]3Cc4nc[nH]c4CN3)n2)cc1`, the cytotoxicity at 10 µM was -4.26%.

As for `CC(C)CCNC(=O)c1csc(NC2CC2)n1`, the cytotoxicity at 10 µM is -0.243%. To `COc1cccc2c1ccn2CCNC(=O)CC(C)C` belongs 4.38%. Take `O=C(COc1ccc(-n2cccn2)nn1)N1CCCC1`: the cytotoxicity at 10 µM was found to be 1.43%.

As for `Cc1nsc(C(=O)NCCc2ccccc2)n1`, the cytotoxicity at 10 µM stood at 4.28%. To `O=C(c1cccnc1)N1CCOCC2(CCN(c3ncccn3)C2)C1` (stereo not drawn) belongs 8.88%. For `O=C(c1ccccn1)N1CCc2ncnc(N3CCOCC3)c2CC1` the value was 0.661%; for `CCOCC(=O)N1CCCn2c(CN3CCOCC3)nnc2C1`, -132%; for `Cn1nc(C#N)c2c1CN(C(=O)c1ccco1)CCC2`, -133%.

On to `O=C1CCCN1Cc1noc(-c2ccc(Cl)cc2)n1`, for which the cytotoxicity at 10 µM amounted to 5.56%. For `CC(C)c1nn(CC(=O)N2CCCCC2)c(=O)c2c1cnn2C(C)(C)C` the value was -13.2%. For `O=C(c1cn(-c2cc(N3CCSCC3)ncn2)cn1)N1CCSCC1` the value was -17.3%; for `COc1cccc(-c2cc(C(=O)NCCCn3nc(C)cc3C)[nH]n2)c1`, -5.86%. As for `CCOC(=O)Cc1n[nH]c(-c2cncc(Br)c2)n1`, the cytotoxicity at 10 µM was determined as 3.24%. For `O=C(c1ccc(-c2ccc(O)nc2)s1)N1CCCCC1` the value was 3.35%. To `Cc1cccnc1C(=O)N1CCCC(Cc2cncc3ccccc23)C1` (stereo not drawn) belongs -18%; to `N#Cc1cnc2cc(F)cc(F)c2c1NC1CCN(CC(N)=O)CC1`, 0%.

For `CC(c1nc(-c2ccccc2)no1)N1CC(n2cccn2)C1` (stereo not drawn), the cytotoxicity at 10 µM stood at 1.62%. To `CNC(=O)CN1CCC(CN(C)CCSc2ccccc2)CC1` belongs -0.488%. Take `c1nc2onc(C3CC3)c2cc1-c1nnc(C2CC2)o1`: the cytotoxicity at 10 µM was 8.03%. To `Cn1ccnc1CN1CCCC1CCc1ccccc1` (stereo not drawn) belongs 13.8%. Take `CC(C)(CNC(=O)c1ccco1)NC(=O)OC(C)(C)C`: the cytotoxicity at 10 µM is -2.43%. For `Cn1cc(N2CCN(c3ccc(C#N)cc3Br)CC2=O)cn1` the value was -5.48%; for `O=C(NCC1(O)CCSCC1)c1nccc2ccccc12`, 4.59%. To `CCCN(Cc1ccccc1O)S(=O)(=O)C(C)CC` (stereo not drawn) belongs 9.02%; to `Cc1ccc(C(=O)NC2CCCN(c3ncccn3)C2)cn1` (stereo not drawn), -7.08%. To `CCc1nnsc1C(=O)NCc1c(C)nn(CCOC)c1C` belongs -8.8%. With `CCc1nc(CN2CCCC(NCCn3cncn3)C2)no1` (stereo not drawn), the cytotoxicity at 10 µM was -7.24%. For `OC(CN1CCN(CC2CC2)CC1)c1ccc(Br)cc1` (stereo not drawn) the value was -8.69%; for `CS(=O)(=O)NC1CCN(C(=O)c2ccc(Br)cc2)C1` (stereo not drawn), 4.94%. To `Cc1ccc(Nc2c(C#N)c(=O)n(C)c(=O)n2C)cc1F` belongs -4.99%; to `O=C(c1cccnc1-n1cncn1)N1CCN(c2ccccc2)CC1`, 4.06%. With `Cc1cc(NC(=O)NCC(c2ccsc2)N(C)C)n(C)n1` (stereo not drawn), the cytotoxicity at 10 µM was -5.33%.

For the compound `Cc1c(C(=O)NCCN2C(=O)CCC2=O)sc2ccc(F)cc12`, the cytotoxicity at 10 µM is 2.11%. To `CN(C)c1ccc(NC(=O)c2ccnn2C)nc1` belongs 15.1%; to `CC(=O)N1CCCN(CCn2nc3ccccn3c2=O)CC1`, -137%. For `CCC(=O)Nc1ccc(C(C)NC(=O)COC)cc1` (stereo not drawn), the cytotoxicity at 10 µM is -145%. To `CC(C)NC(=O)c1nnn(-c2ccccc2)c1C1CC1` belongs 2.2%.

Regarding `Cc1cc(CNc2ccc3nc(C4CC4)sc3c2)no1`, the cytotoxicity at 10 µM worked out at 0.981%. For `O=c1[nH]nc(CNc2cncc(Br)c2)[nH]1`, the cytotoxicity at 10 µM is -1.23%. Turning to `N#Cc1cnc(NCCCN2C(=O)COc3ccccc32)c(Cl)c1`, the cytotoxicity at 10 µM is -3.64%. For `CC1CCC(NS(=O)(=O)CC(=O)Nc2ccc(N3CCCC3)cn2)CC1` (stereo not drawn) the value was 1.54%; for `CS(=O)(=O)NCCNC(=O)Cc1ccc(Br)s1`, -7.21%; for `CN(CCCc1cc(-c2ccc(F)cc2)n(C)n1)CC(N)=O`, -8.71%. For `CS(=O)(=O)CCOCCNc1ccc2ccc(F)cc2n1` the value was 3.55%. For `O=C(COc1cccc2c1CCC2=O)NCCSc1ccccc1` the value was -1.22%. Take `O=C(N[C@H]1CN2CCC1CC2)c1cc(Cn2cnc3ccccc32)[nH]n1`: the cytotoxicity at 10 µM is -4.26%.

`O=C1NCCCc2[nH]c(-c3nc(C4CCCCC4)no3)nc21`: the cytotoxicity at 10 µM was -0.627%. As to `CN(Cc1cc[nH]n1)C(=O)C1CC(=O)N(Cc2ccncc2)C1` (stereo not drawn), the cytotoxicity at 10 µM is 1.59%. In the case of `Cc1nccc(N2C[C@H](NC(=O)CNS(C)(=O)=O)[C@@H](C3CC3)C2)n1`, the cytotoxicity at 10 µM was -13.8%. Regarding `CCC(NC(=O)c1cnc(N(C)C)nc1C)c1ccncc1` (stereo not drawn), the cytotoxicity at 10 µM is -2.9%. For `O=C(CCC1CCN(C(=O)c2cnco2)CC1)NCc1cccc(Cl)c1` the value was -8.48%. Take `Nc1nc(CCNc2ncnc3c2CCN(C(=O)C2CC2)C3)cs1`: the cytotoxicity at 10 µM was -6.68%. For `COCc1ccc(C(=O)N2CCc3c(ncnc3N3CCOCC3)C2)o1` the value was -2.17%. For `CSc1ccc(-c2nc(CN3CCC(CN)C3)c(C)o2)cc1` (stereo not drawn) the value was -2.65%; for `CC(C)(O)C1CCCN(C(=O)Nc2nc(-c3ccccc3)ns2)C1` (stereo not drawn), -137%. To `Cc1nc(C(C)C)sc1C(=O)NCCSc1nccn1C` belongs -1.7%; to `CCC(CO)N(Cc1ccsc1)Cc1ccccc1C(=O)O` (stereo not drawn), -14.4%. Regarding `O=C(c1cncc(N2CCC3(CCCNC3)C2)n1)N1CCCC1` (stereo not drawn), the cytotoxicity at 10 µM was -4.15%. To `CCCc1nnc(NC2CCN(C3CCSCC3)CC2)o1` belongs -1.38%; to `COc1cccnc1-c1ccc(F)c2c1OC(CN)C2` (stereo not drawn), 1.74%; to `Cc1c(CNC(=O)c2cn(CCC3CCCCN3)nn2)cnn1C` (stereo not drawn), -3.44%.

For `CCCc1nnc(N(C)CC2CCN(CC(C)C)C2)o1` (stereo not drawn), the cytotoxicity at 10 µM is -1.41%. To `CCc1ncc(C(=O)N(C)CC2Cc3ccccc3O2)cn1` (stereo not drawn) belongs -0.734%; to `Cc1cc(N2CCCC(O)(CN(C)C)CC2)nc(-c2ccccc2)n1` (stereo not drawn), -9.41%. To `CCN1CCc2[nH]cnc2C12CCN(c1ccc(Cl)cn1)CC2` belongs 6%.

With `CCSCCC(=O)NCc1cc2n(n1)CCN(C(=O)N(C)C)C2`, the cytotoxicity at 10 µM is -5.38%. To `COc1ccccc1Oc1ncccc1CNC(=O)[C@@H](N)CCO` belongs -17.5%. As to `NC(=O)Cn1cc(NC(=O)N2CCN(c3ccccc3)CC2)cn1`, the cytotoxicity at 10 µM was -8.45%.

Regarding `O=C(Cn1nc(-c2ccc(F)cc2)oc1=O)NCc1ccccc1F`, the cytotoxicity at 10 µM was -9.04%.

In the case of `CN1CCCC1CNC(=O)CCCOc1ccc(Br)cc1` (stereo not drawn), the cytotoxicity at 10 µM is -7.69%. For `Cc1nc(C2CCCN2Cc2ccon2)no1` (stereo not drawn) the value was -18%; for `CCN1CCOC(CNCc2csc(C)n2)C1` (stereo not drawn), -5.13%; for `COc1c(CNC2CCc3ccccc32)c(C)nn1C` (stereo not drawn), 7.08%. To `NC(=O)Cn1cc(NC(=O)NCCN2CCc3ccccc3C2)cn1` belongs -9.52%; to `CCn1cnnc1CNC(=O)N1CCN(Cc2ccsc2)CC1`, -15.4%. For `CNc1cc2c(nn1)CCN(C(=O)c1cc(C)no1)C2` the value was -15.8%; for `O=C(Cc1ccc2c(c1)CCC2)N1CCCC(n2cccn2)C1` (stereo not drawn), -7.81%. Consider `Cc1ccc(C(=O)N2CCc3c(CNc4ncccn4)cncc3C2)o1`, for which the cytotoxicity at 10 µM was 9.21%. To `Cc1ncnc2c1CCN(Cc1ccccn1)CC2` belongs -10.4%. For `Cc1cccc(C(=O)N2C[C@@H]3COC[C@@H](CC(=O)N4CCCC4)[C@@H]3C2)n1` the value was -120%; for `c1cncc(OC[C@@]23CCO[C@@H]2CCN(Cc2cccs2)C3)c1`, 14.6%; for `O=C(CN1CC(c2nc(-c3ccco3)no2)C1)NCCc1ccccc1`, -9.54%. To `CCN(CC)[C@@H]1CN(C(=O)c2ccnnc2)[C@@H]2CCCO[C@H]12` belongs -146%.

With `Cc1cnc(N2C[C@@H]3CCN(CC(=O)N(C)C)C(=O)[C@H]3C2)nc1`, the cytotoxicity at 10 µM was -19%. For `CO[C@@H]1CCN(Cc2cccc(C)n2)[C@@H]2CN(Cc3ccncc3)C[C@@H]21` the value was 0.951%; for `CCn1ncc2c1C(COC)CN(Cc1cccnc1)C2` (stereo not drawn), 0.588%. To `O=C(c1cnccn1)N1CCCC2(CCN(Cc3ccsc3)CC2)C1` belongs 1.55%; to `O=C(c1cccc(F)c1)N1C[C@H]2CN(Cc3ccccn3)C[C@H]2C1`, -1.92%; to `O=C(c1ccc[nH]1)N1CC[C@@H](OCC2CC2)[C@@H]1Cc1cccnc1`, 0.878%. To `CN1CC[C@H]2OCC[C@@]2(C(=O)NCCc2ccccn2)C1` belongs 1.82%. In the case of `COCCN1CCC2(CC1)CCN(Cc1ccccn1)CC2`, the cytotoxicity at 10 µM is -3.54%.

Consider `CC[C@@H]1N(Cc2ccc(F)cc2)CCC[C@]12CCC(=O)N2CCOC`, for which the cytotoxicity at 10 µM was 11.5%.

Turning to `Cc1ccc(C(=O)N2C[C@@H]3CCN(C(C)C)C[C@@H]3C2)cn1`, the cytotoxicity at 10 µM was -6.54%. Regarding `COc1ccc(-n2cc3[nH]c(=O)n(Cc4cccc(F)c4)n3c2=O)cc1`, the cytotoxicity at 10 µM was 14.8%.

Turning to `CN1[C@@H]2CC[C@H]1CN(C(=O)c1nnc3n1CCCCC3)CC2`, the cytotoxicity at 10 µM was -5.43%. Regarding `Cc1ccc(C)c(CN2C[C@@H]3CC[C@H]2CN(C(=O)c2cccnc2)C3)c1`, the cytotoxicity at 10 µM was 3.41%. To `CSc1nc(N)cc(N2C[C@H]3CC[C@@H](C2)N(CC2CC2)C3=O)n1` belongs 0.291%.
